This is a sample that favours compounds with a hit; in the whole collection about 2.5% have one here.
IMP-1 inh: blocks Pseudomonas aeruginosa IMP-1 metallo-beta-lactamase | purified IMP-1, nitrocefin hydrolysis, epi-absorbance fluorescence | AID 1556 | inhibition, % at 5.6 µM | 0.45% of 290,000 active;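 active = inhibition above the mean plus 3 SD of all compounds in the same screening run, cut at about 4.5% in these data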;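 also: 0% = IMP-1 with DMSO and 100% = DMSO wells lacking enzyme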
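System: purified recombinant IMP-1 beta-lactamase. Medium: Zinc- and detergent-supplemented HEPES buffer, pH 7.1. Compound: one 5.6 µM dose […]. Schedule: 15 min preincubation plus 25 min reaction at 25 °C. Technique: Epi-absorbance fluorescence, 480 nm excitation, 530 nm emission.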
HTR2A ag: agonists of mouse serotonin 5-HT2A receptor (HTR2A). P35363. CHO-K1 mHTR2A beta-arrestin complementation, luminescence; percent of 30 µM serotonin response. activation, % at 7.6 µM. 0.66% of 360,000 active. AID 624169;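 active = activation above a run cutoff, the mean activation of all tested compounds plus 3 SD, cut at about 14% in these data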;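 also: 0% = plate median of compound wells and 100% = 30 µM serotonin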
dFosB act: mouse delta FosB homodimer activation; P13346; purified delta FosB, TAMRA-CDK5 oligo fluorescence polarization; percent of positive-control signal above neutral wells; activation, % at 25 µM; 0.99% of 340,000 active; AID 493131;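 active = mean activation above about 17%, with every replicate also reaching it, limit read from the data, passing the limit was not always enough; inconclusive = only one of the two conditions met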
Target sequence (P13346 whole entry, looked up): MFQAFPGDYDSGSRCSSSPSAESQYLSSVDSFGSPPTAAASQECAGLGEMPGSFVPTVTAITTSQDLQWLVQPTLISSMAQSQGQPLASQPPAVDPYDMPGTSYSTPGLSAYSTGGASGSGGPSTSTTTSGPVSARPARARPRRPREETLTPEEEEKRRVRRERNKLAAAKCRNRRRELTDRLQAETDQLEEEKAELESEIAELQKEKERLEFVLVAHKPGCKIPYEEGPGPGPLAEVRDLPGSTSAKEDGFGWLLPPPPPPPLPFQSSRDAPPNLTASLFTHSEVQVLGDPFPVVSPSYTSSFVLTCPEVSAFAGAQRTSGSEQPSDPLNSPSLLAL
VIM-2 inh: inhibitors of Pseudomonas aeruginosa VIM-2 metallo-beta-lactamase | purified VIM-2, nitrocefin hydrolysis, epi-absorbance fluorescence | inhibition, % at 5.6 µM | 0.89% of 290,000 active;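 active = inhibition above the mean of all tested compounds plus 3 SD, cutoff set per screening run, cut at about 7.5% in these data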;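 also: red hydrolysis product quenches plate fluorescence so inhibitors raise well fluorescence; 0% = enzyme with DMSO and 100% = DMSO without enzyme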
MOR ag counter: activates human mu opioid receptor in HTR2A counterscreen | shares compounds with HTR2A ag | U2OS OPRM1 beta-arrestin PathHunter, luminescence; DMSO 0%, DAMGO 9.3 µM 100% | activation, % at 9.3 µM | 5.3% of 2,300 active | AID 624380;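 active = mean activation above the mean of DMSO-only wells plus 3 SD, cut at about 0.5% in these data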
HTR2A ag conf: confirmation of mouse HTR2A serotonin receptor agonists; 19% of 2,300 active; shares compounds with HTR2A ag; CHO-K1 PathHunter beta-arrestin recruitment, luminescence; DMSO 0%, 30 µM serotonin 100%; activation, % at 7.6 µM; AID 624381;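 active = mean activation across triplicates above the hit threshold derived in the original primary screen, cut at about 15% in these data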
An asterisk follows results filed as active; u = inconclusive; x = no result shown; ! = not confirmed by another sample.

SMILES | IMP-1 inh | HTR2A ag | dFosB act | VIM-2 inh | MOR ag counter | HTR2A ag conf
COc1ccccc1-c1c(C(F)(F)F)oc2cc(OS(C)(=O)=O)ccc2c1=O | -2 | 26* | -10 | -2 | 0 | -2
O=C(COC(=O)c1nn(-c2ccccc2C(F)(F)F)cc1O)c1ccc(OC(F)F)cc1 | x | -1 | 9 | x | x | x
COc1ccc(S(=O)(=O)NCC2CCCN(C(=O)c3cccnc3C)C2)cc1 (stereo not drawn) | -3 | 15* | -4 | -2 | 0 | 3
N#Cc1c(C(F)(F)F)cc(-c2cccs2)nc1SCc1ccc(Cl)nc1 | -3 | 0 | -26 | -3 | x | x
Cc1ccccc1S(=O)(=O)N(C)C[C@@H]1OCc2ccccc2-c2c(n(C)c3ccccc23)C(=O)N([C@H](C)CO)C[C@@H]1C | x | 56* | x | x | 0 | 4
Clc1ccc(CN2CCN(c3ccccc3)CC2)cn1 | -1 | 22* | 3 | -2 | 0 | 81*
NC(=O)C1(NC(=O)[C@@H]2CC3(CC(c4cccc(NC(=O)[C@@H]5CCC(=O)N5)c4)=NO3)CN2C(=O)Cc2ccc(C(F)(F)F)cc2)CC1 (stereo partly drawn) | -4 | 20* | -4 | -3 | -1 | -2
COC(=O)c1ccccc1NC(=O)CNc1ccc(F)c(S(=O)(=O)N2CCOCC2)c1 | x | 5 | -2 | x | x | x
CCc1ccc(C(=O)CN2C(=O)NC3(CCc4ccccc43)C2=O)cc1 (stereo not drawn) | x | -7 | -11 | x | x | x
COc1cccc(CNS(=O)(=O)c2ccc3c(c2)N(C(C)=O)CCO3)c1 | -2 | -6 | -6 | -2 | x | x
CC(C)C(=O)N1CCCC1(C)C(=O)NCc1ccccn1 (stereo not drawn) | x | -1 | x | x | x | x
Cc1c(OCC(=O)NC(Cc2c[nH]c3ccc(O)cc23)C(=O)O)ccc2c3c(c(=O)oc12)CCC3 (stereo not drawn) | -3 | 0 | -3 | 0 | x | x
CCCC(=O)N1CCCC1(C)C(=O)NCCc1ccccn1 (stereo not drawn) | x | 22* | x | x | 0 | 3
O=C(Nc1ccc(Cl)cc1F)c1ccc2c(c1)C(=O)N(Cc1ccncc1)C2=O | x | 19* | x | x | 0 | -6
NNC(=O)c1csc(-c2ccc(C(F)(F)F)cc2Cl)n1 | -2 | 1 | -14 | -2 | x | x
CCOc1ccc(-c2nc(CSCC(=O)N3CCN(C(=O)c4ccco4)CC3)c(C)o2)cc1 | 1 | -3 | -13 | -1 | x | x
O=C(COc1ccccc1)Nc1nnc(S(=O)(=O)Nc2ccccc2)s1 | -2 | 1 | 10 | -4 | x | x
Cn1ccc(O)c(C#N)c1=O | -3 | -3 | -2 | -3 | x | x
S=C(Nc1cc(Cl)cc(Cl)c1)N1CCN(c2ccccn2)CC1 | 0 | 5 | 7 | -3 | x | x
CC(=O)c1c(C)oc2ccc(NS(=O)(=O)c3ccc(C)cc3)cc12 | -2 | 3 | -1 | -2 | x | x
CCOc1ccc(CCNC(=O)c2cc(=O)[nH]c3ccc(S(=O)(=O)N(CC)CC)cc23)cc1OCC | -2 | 17* | 2 | -3 | 0 | 0
Cc1cccc(-c2nn(-c3ccccc3)cc2C(=O)N(C)CC(=O)Nc2ccc(N3CCOCC3)cc2)c1 | x | -6 | -1 | x | x | x
Cc1ccc(C(C)C)cc1S(=O)(=O)NCc1ccccn1 | -4 | -3 | -1 | -3 | x | x
CCOCC(=O)N(CC)Cc1ccccc1 | -2 | 4 | -4 | -1 | x | x
c1ccc(COc2cccc(CN3CCN(c4ccccn4)CC3)c2)cc1 | -4 | 36* | -9 | -4 | -1 | 93*
SMILES | IMP-1 inh | HTR2A ag | dFosB act | VIM-2 inh | MOR ag counter | HTR2A ag conf
O=C(Nc1cccnc1Cl)c1cc(-c2ccc(Br)cc2)on1 | -5 | -1 | 3 | -2 | x | x
COc1cccc(-c2ccc3nnc(SCC(=O)Nc4ccc(NC(C)=O)cc4)n3n2)c1 | x | 5 | -7 | x | x | x
CCOc1ccc(S(=O)(=O)NCC2(N3CCCCC3)CCCCC2)cc1 | x | 17* | -8 | x | -1 | -1
CSc1ccc(CCNC(=O)CCc2nnc3ccc(N4CCCCC4)nn23)cc1 | -3 | 20* | -3 | -1 | 0.7* | 5
CCCCN(Cc1nc2ccccc2c(=O)[nH]1)C(=O)c1nn(C)c(=O)c2ccccc12 | x | 0 | -4 | x | x | x
CCn1c(=S)[nH]c2c(=O)n(C)c(=O)n(C)c21 | x | 17* | 2 | x | 0 | 3
CC(C)(CC(=O)O)CC(=O)NCc1c(Cl)cccc1Sc1ccc(Cl)cc1 | -3 | 15* | x | -3 | -1 | -2
CN1CCc2c(sc(NC(=O)Cc3ccccc3)c2C#N)C1 | -4 | 18* | -10 | 1 | 0 | 69*
O=C1c2ccccc2C(=O)N1CCc1c[nH]c2ccc(O)cc12 | -2 | 18* | -13 | 1 | -1 | -5
C=C1C(=O)OC2C1C(OC(=O)C(C)=CC)CC(=C)C1C(O)C3OC3(C)C21O (stereo not drawn) | x | 16* | 5 | x | 0 | 10
COC(=O)c1ccc(NC(=O)CS(=O)(=O)c2ccccc2)cc1 | -1 | 4 | -6 | 0 | x | x
COc1ccc(NC(=O)CSc2nc3ccccc3c(=O)n2CCCN2CCCCC2)c(OC)c1 | -5 | 42* | -5 | -1 | 0 | 18*
CC(=O)NCC1COc2ccccc2O1 (stereo not drawn) | -2 | 12 | -1 | -2 | x | x
Cc1ccc(S(=O)(=O)NCC(=O)N2CCCC2)cc1 | -3 | 7 | -8 | 0 | x | x
Cc1ccc(Cn2cccc2C2=NC(C)CO2)cc1 (stereo not drawn) | 1 | 14* | 3 | -1 | 0 | -6
O=C(NCCCN1CCN(c2cccc(Cl)c2)CC1)c1ccc(N2CCCC2=O)cc1 | -3 | 4 | 4 | -1 | x | x
CCOC(=O)C1CCN(C(c2ccccn2)c2c(C)[nH]c3ccccc23)CC1 (stereo not drawn) | 2 | 7 | -8 | -4 | x | x
Oc1ccc(C[C@H]2CN([C@@H](Cc3ccc(O)cc3)CN3CCC[C@@H]3CN3C(=S)NC[C@@H]3Cc3ccccc3)C(=S)N2CC2CCCCCC2)cc1 | x | -5 | x | x | x | x
Cn1ncc([N+](=O)[O-])c1C(=O)Nc1ccccc1C#N | x | 16* | x | x | -1 | -4
COc1ccc(CNC(=O)COC(=O)/C=C/c2cccc(Br)c2)cc1 | -2 | -1 | 0 | -3 | x | x
Cc1ccc(CNC(=O)C2CC(=O)OC23CCCC3)c(C)c1 (stereo not drawn) | -2 | 16* | -13 | 0 | 0 | 1
CCN1CCN(c2ccc(NC(=O)c3ccc(Cl)c(S(=O)(=O)N4CCCC4)c3)cc2)CC1 | x | 1 | -2 | x | x | x
Cc1ccc(SCc2cc(=O)[nH]c(N3CCN(Cc4ccccc4)CC3)n2)cc1 | 0 | 18* | -4 | -2 | -1 | 12
N#Cc1ccccc1C[C@H](N)C(=O)NC[C@H]1O[C@@H](n2ccc(N)nc2=O)[C@H](O)[C@@H]1O | x | 29* | x | x | 0 | -3
CC(=O)N1CCN(C(=S)NC(=O)c2ccc(S(=O)(=O)N3CCOCC3)cc2)CC1 | -4 | 16* | -3 | -2 | -1 | -3
CCn1cc(CN2CCC(C(=O)Nc3ccc(Oc4ccccc4F)cc3)CC2)cn1 | x | 15* | x | x | -1 | -6
CCOc1cc2c(C#N)c(N3CCCCC3)nc(N)c2c(N)n1 | 0 | -5 | -8 | -2 | x | x
Cc1cccc(-n2c(-c3ccc(Br)o3)n[nH]c2=S)c1 | x | -2 | -3 | x | x | x

Screens: PubChem BioAssay, several laboratories
